# Measurements as given in ChEMBL document CHEMBL4373651, “Indole compounds with N-ethyl morpholine moieties as CB2 receptor agonists for anti-inflammatory management of pain: synthesis and biological evaluation” (Medchemcomm, 2019).
# Biological target: Cannabinoid receptor 2 (Homo sapiens, UniProt P34972)
# Assay: Agonist activity at human CB2 receptor expressed in CHO cells coexpressing Galpha16 assessed as reduction in forsklin-induced cAMP production incubated for 30 mins by cAMP Hunter assay based […] analysis
# Assay type: functional, cell-based
# Conditions: cho
# How it was run: (§1)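 CHO cells expressing human CB1 or CB2 with Gα16, seeded overnight at 37 °C. Test compounds in stimulation buffer with 1 mM IBMX, 0.25% BSA and forskolin, 30 min at 37 °C. Cells lysed, cAMP read by enzyme fragment complementation chemiluminescence kit. Triplicate per dilution. Efficacy relative to CP-55940 reference run twice per plate. EC50 from means.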
# Sequence of Cannabinoid receptor 2 (P34972 whole entry): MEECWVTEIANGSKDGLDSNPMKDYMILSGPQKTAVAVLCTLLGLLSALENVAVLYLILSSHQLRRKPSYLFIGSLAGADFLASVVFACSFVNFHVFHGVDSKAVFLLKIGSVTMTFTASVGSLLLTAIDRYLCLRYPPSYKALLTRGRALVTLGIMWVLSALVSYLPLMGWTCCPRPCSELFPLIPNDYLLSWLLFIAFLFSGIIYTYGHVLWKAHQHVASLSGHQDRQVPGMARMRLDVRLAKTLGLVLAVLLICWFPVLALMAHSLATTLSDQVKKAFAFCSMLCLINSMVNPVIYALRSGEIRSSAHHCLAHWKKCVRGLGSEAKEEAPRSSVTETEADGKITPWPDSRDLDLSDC
row,EC50,Compound
1,Not Active,COc1ccc2c(c1)c(CCN1CCOCC1)c(C)n2CC(=O)NC1CC1
2,Not Active,Cc1c(CC(=O)NCc2ccc3c(c2)OCO3)c2cc(Cl)ccc2n1CCN1CCOCC1
3,Not Active,Cc1c(CCN2CCOCC2)c2cc(Cl)ccc2n1CC(=O)NC1CCCCC1
4,Not Active,COc1ccc2c(c1)c(CC(=O)NCc1ccc3c(c1)OCO3)c(C)n2CCN1CCOCC1
5,Not Active,Cc1c(CCN2CCOCC2)c2cc(F)ccc2n1CC(=O)N1CCCCC1
6,Not Active,Cc1c(CCN2CCOCC2)c2cc(Br)ccc2n1CC(=O)N1CCCCC1
7,Not Active,Cc1c(CC(=O)NCc2ccc3c(c2)OCO3)c2cc(F)ccc2n1CCN1CCOCC1
8,Not Active,Cc1c(CCN2CCOCC2)c2cc(Cl)ccc2n1CC(=O)N1CCCCC1
9,Not Active,Cc1c(CC(=O)N2CCCCC2)c2cc(F)ccc2n1CCN1CCOCC1
10,Not Active,Cc1c(CCN2CCOCC2)c2cc(F)ccc2n1CC(=O)NCc1ccc2c(c1)OCO2
11,Not Active,COc1ccc2c(c1)c(CC(=O)NC1CCCC1)c(C)n2CCN1CCOCC1
12,Not Active,Cc1c(CCN2CCOCC2)c2cc(Cl)ccc2n1CC(=O)N1CCCC1
13,Not Active,Cc1c(CC(=O)N2CCCCC2)c2cc(Cl)ccc2n1CCN1CCOCC1
14,Not Active,COc1ccc2c(c1)c(CC(=O)NC1CC1)c(C)n2CCN1CCOCC1
15,Not Active,COc1ccc2c(c1)c(CC(=O)NCC1CC1)c(C)n2CCN1CCOCC1
16,Not Active,Cc1c(CCN2CCOCC2)c2cc(Br)ccc2n1CC(=O)NCc1ccc2c(c1)OCO2
17,Not Active,Cc1c(CCN2CCOCC2)c2cc(Br)ccc2n1CC(=O)N1CCCC1
18,Not Active,Cc1c(CC(=O)N2CCCC2)c2cc(F)ccc2n1CCN1CCOCC1
19,Not Active,Cc1c(CCN2CCOCC2)c2cc(Cl)ccc2n1CC(=O)NCc1ccc2c(c1)OCO2
20,Not Active,Cc1c(CCN2CCOCC2)c2cc(F)ccc2n1CC(=O)N1CCCC1
21,Not Active,COc1ccc2c(c1)c(CC(=O)N1CCCC1)c(C)n2CCN1CCOCC1
22,Not Active,Cc1c(CC(=O)N2CCCC2)c2cc(Cl)ccc2n1CCN1CCOCC1
23,Not Active,Cc1c(CCN2CCOCC2)c2cc(Br)ccc2n1CC(=O)NC1CCCCC1
24,Not Active,Cc1c(CCN2CCOCC2)c2cc(F)ccc2n1CC(=O)NC1CCCCC1

row,Compound,EC50
1,Cc1c(CCN2CCOCC2)c2cc(Cl)ccc2n1C(=O)N1CCCC1,Not Active
2,Cc1c(CCN2CCOCC2)c2cc(F)ccc2n1C(=O)N1CCCC1,Not Active
3,Cc1c(CCN2CCOCC2)c2cc(Br)ccc2n1C(=O)N1CCCC1,Not Active

# Same assay, conditions: read-out: EC50
row,Compound,EC50
1,Cc1c(CCN2CCOCC2)c2cc(Cl)ccc2n1CC(=O)NC1CC1,5.3 µM

# Biological target: Cannabinoid receptor 1 (Homo sapiens, UniProt P21554)
# Assay: Agonist activity at human CB1 receptor expressed in CHO cells coexpressing Galpha16 assessed as reduction in forsklin-induced cAMP production incubated for 30 mins by cAMP Hunter assay based […] analysis
# Assay type: cell-based
# Conditions: cho
# How it was run: as §1
# Sequence of Cannabinoid receptor 1 (P21554 whole entry): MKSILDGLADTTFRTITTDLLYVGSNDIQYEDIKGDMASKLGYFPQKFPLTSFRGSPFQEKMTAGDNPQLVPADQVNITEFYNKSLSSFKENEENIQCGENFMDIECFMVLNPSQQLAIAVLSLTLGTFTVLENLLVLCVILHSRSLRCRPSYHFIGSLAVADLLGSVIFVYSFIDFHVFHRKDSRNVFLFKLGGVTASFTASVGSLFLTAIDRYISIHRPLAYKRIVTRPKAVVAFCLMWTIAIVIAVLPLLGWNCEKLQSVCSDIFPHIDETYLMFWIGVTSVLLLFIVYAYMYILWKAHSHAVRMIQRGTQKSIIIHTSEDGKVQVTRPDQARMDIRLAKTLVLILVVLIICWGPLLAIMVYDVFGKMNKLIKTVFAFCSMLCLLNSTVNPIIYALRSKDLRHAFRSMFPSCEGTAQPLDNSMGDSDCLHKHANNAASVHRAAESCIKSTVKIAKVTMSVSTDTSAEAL
row,EC50,Compound
1,Not Active,COc1ccc2c(c1)c(CCN1CCOCC1)c(C)n2CC(=O)NC1CC1
2,Not Active,Cc1c(CC(=O)NCc2ccc3c(c2)OCO3)c2cc(Cl)ccc2n1CCN1CCOCC1
3,Not Active,Cc1c(CCN2CCOCC2)c2cc(Cl)ccc2n1CC(=O)NC1CCCCC1
4,Not Active,COc1ccc2c(c1)c(CC(=O)NCc1ccc3c(c1)OCO3)c(C)n2CCN1CCOCC1
5,Not Active,Cc1c(CCN2CCOCC2)c2cc(F)ccc2n1CC(=O)N1CCCCC1
6,Not Active,Cc1c(CCN2CCOCC2)c2cc(Br)ccc2n1CC(=O)N1CCCCC1
7,Not Active,Cc1c(CC(=O)NCc2ccc3c(c2)OCO3)c2cc(F)ccc2n1CCN1CCOCC1
8,Not Active,Cc1c(CCN2CCOCC2)c2cc(Cl)ccc2n1CC(=O)N1CCCCC1
9,Not Active,Cc1c(CC(=O)N2CCCCC2)c2cc(F)ccc2n1CCN1CCOCC1
10,Not Active,Cc1c(CCN2CCOCC2)c2cc(F)ccc2n1CC(=O)NCc1ccc2c(c1)OCO2
11,Not Active,COc1ccc2c(c1)c(CC(=O)NC1CCCC1)c(C)n2CCN1CCOCC1
12,Not Active,Cc1c(CCN2CCOCC2)c2cc(Cl)ccc2n1CC(=O)N1CCCC1
13,Not Active,Cc1c(CC(=O)N2CCCCC2)c2cc(Cl)ccc2n1CCN1CCOCC1
14,Not Active,COc1ccc2c(c1)c(CC(=O)NC1CC1)c(C)n2CCN1CCOCC1
15,Not Active,COc1ccc2c(c1)c(CC(=O)NCC1CC1)c(C)n2CCN1CCOCC1
16,Not Active,Cc1c(CCN2CCOCC2)c2cc(Br)ccc2n1CC(=O)NCc1ccc2c(c1)OCO2
17,Not Active,Cc1c(CCN2CCOCC2)c2cc(Br)ccc2n1CC(=O)N1CCCC1
18,Not Active,Cc1c(CC(=O)N2CCCC2)c2cc(F)ccc2n1CCN1CCOCC1
19,Not Active,Cc1c(CCN2CCOCC2)c2cc(Cl)ccc2n1CC(=O)NCc1ccc2c(c1)OCO2
20,Not Active,Cc1c(CCN2CCOCC2)c2cc(F)ccc2n1CC(=O)N1CCCC1
21,Not Active,COc1ccc2c(c1)c(CC(=O)N1CCCC1)c(C)n2CCN1CCOCC1
22,Not Active,Cc1c(CC(=O)N2CCCC2)c2cc(Cl)ccc2n1CCN1CCOCC1
23,Not Active,Cc1c(CCN2CCOCC2)c2cc(Br)ccc2n1CC(=O)NC1CCCCC1
24,Not Active,Cc1c(CCN2CCOCC2)c2cc(F)ccc2n1CC(=O)NC1CCCCC1

row,Compound,EC50
1,Cc1c(CCN2CCOCC2)c2cc(Cl)ccc2n1CC(=O)NC1CC1,Not Active
2,Cc1c(CCN2CCOCC2)c2cc(Cl)ccc2n1C(=O)N1CCCC1,Not Active
3,Cc1c(CCN2CCOCC2)c2cc(F)ccc2n1C(=O)N1CCCC1,Not Active
4,Cc1c(CCN2CCOCC2)c2cc(Br)ccc2n1C(=O)N1CCCC1,Not Active
